Assay results from different studies.
Protocols differ between the studies behind these lines.
ABL1 F317I phosphorylated: Tyrosine-protein kinase ABL1, phosphorylated (ABL1, Homo sapiens, UniProt P00519, F317I)
ABL1 H396P non-phosphorylated: Tyrosine-protein kinase ABL1, non-phosphorylated (ABL1, Homo sapiens, UniProt P00519, H396P)
ABL1 M351T: Tyrosine-protein kinase ABL1 (ABL1, Homo sapiens, UniProt P00519, M351T)
ABL1 T315I phosphorylated: Tyrosine-protein kinase ABL1, phosphorylated (ABL1, Homo sapiens, UniProt P00519, T315I)
ABL1 F317L non-phosphorylated: Tyrosine-protein kinase ABL1, non-phosphorylated (ABL1, Homo sapiens, UniProt P00519, F317L)
ABL1 M351T phosphorylated: Tyrosine-protein kinase ABL1, phosphorylated (ABL1, Homo sapiens, UniProt P00519, M351T)

Compound	target	effect on	method	tested at	remaining binding
Cc1cnn2ncc(-c3ccnc(N(C)C)n3)c2c1	Tyrosine-protein kinase ABL1 (ABL1, Homo sapiens, UniProt P00519, E255K)	binding	–	1 µM	100%
O=C(NCCCN1CCOCC1)c1ccc(Nc2nccc(-c3cc4ccccc4s3)n2)cc1	ABL1 F317I phosphorylated	binding	competition with immobilised ligand	1 µM	84%
C[C@H]1CCN(c2nccc(-c3cnn4ncccc34)n2)C1	Tyrosine-protein kinase ABL1, non-phosphorylated (ABL1, Homo sapiens, UniProt P00519)	binding	–	1 µM	86%
O=C(NCCCN1CCOCC1)c1ccc(Nc2ncc(Cl)c(-c3ccc(Cl)s3)n2)cc1	ABL1 F317I phosphorylated	binding	competition with immobilised ligand	1 µM	99%
CC(C)CC(=O)N1CCc2nc(-c3ccc(Br)cc3)nc(N(C)Cc3ccccc3)c2C1	ABL1 H396P non-phosphorylated	cell-free assay	competition with immobilised ligand	0.1 µM	68%
CN(c1nccc(-c2cnn3ncccc23)n1)C1CC1	ABL1 M351T	binding	–	1 µM	100%
CC(=O)C1=C(C)N(c2cccc(C(F)(F)F)c2)C(=O)N[C@@H]1c1ccc(C#N)nc1	ABL1 T315I phosphorylated	cell-free assay	competition with immobilised ligand	1 µM	96.9%
O=C(c1ccc(Nc2ncc(Cl)c(-c3cc4ccccc4s3)n2)cc1)N1CCC(N2CCCC2)CC1	ABL1 T315I phosphorylated	binding	competition with immobilised ligand	1 µM	3.3%
N[C@H]1CCN(c2nccc(-c3cnn4ncccc34)n2)C1	ABL1 M351T	binding	–	1 µM	100%
COc1ncc2cc3ccccc3nc2c1C#N	ABL1 F317L non-phosphorylated	cell-free assay	competition with immobilised ligand	5 µM	100%
O=C(c1ccc(Nc2ncc(Cl)c(-c3ccc(Cl)s3)n2)cc1)N1CCC(N2CCCC2)CC1	ABL1 F317I phosphorylated	binding	competition with immobilised ligand	1 µM	87%
O=C(NCC1CCOCC1)c1n[nH]cc1NC(=O)c1c(F)cccc1F	Tyrosine-protein kinase ABL1, phosphorylated (ABL1, Homo sapiens, UniProt P00519, Q252H)	binding	competition with immobilised ligand	1 µM	83%
CCN1CCN(Cc2ccc(C(=O)Nc3ccc(C)c(Oc4ccc5c(c4)CC(=O)N5)c3)cc2C(F)(F)F)CC1	ABL1 H396P non-phosphorylated	binding	competition with immobilised ligand	1 µM	0.35%
C[C@@H]1CN(c2cc(-c3nn(C)c4ccc(OC5(C)CC5)cc34)ncn2)C[C@H](C)O1	ABL1 H396P non-phosphorylated	cell-free assay	competition with immobilised ligand	1 µM	75%
COc1cnc(Nc2cccc(S(N)(=O)=O)c2)nc1N1CCN(c2ccccc2)C(=O)C1	ABL1 F317L non-phosphorylated	binding	competition with immobilised ligand	1 µM	90%
CNC(=O)Nc1ccc2c(c1)CC[C@@]21OC(=O)N(CC(=O)N(Cc2ccc(F)cc2)[C@@H](C)C(F)(F)F)C1=O	Tyrosine-protein kinase ABL1, non-phosphorylated (ABL1, Homo sapiens, UniProt P00519, T315I)	cell-free assay	competition with immobilised ligand	1 µM	78%
CNC(=O)[C@@H]1CC[C@@H](n2c(-c3ccc4cnccc4c3)nc3ccc(C(=O)NCc4cccc(C(N)=O)c4)cc32)C1	ABL1 M351T phosphorylated	binding	competition with immobilised ligand	1 µM	92%
O=C(N1CCS(=O)(=O)CC1)N1C[C@H](c2ccc(OC(F)(F)F)cc2)C[C@H](c2nc(C3CC3)no2)C1	Tyrosine-protein kinase ABL1, phosphorylated (ABL1, Homo sapiens, UniProt P00519, H396P)	cell-free assay	competition with immobilised ligand	1 µM	100%
c1cncc(-c2cccc(Nc3nccc(NC4CCCCC4)n3)c2)c1	ABL1 F317L non-phosphorylated	binding	competition with immobilised ligand	10 µM	81%
Cc1cc(-n2nc(Cc3cc(F)cc(C(F)(F)F)c3)nc2C)ccc1C(N)=O	Tyrosine-protein kinase ABL1, phosphorylated (ABL1, Homo sapiens, UniProt P00519, F317L)	cell-free assay	competition with immobilised ligand	1 µM	100%
C[C@@H](c1ccc(-n2cnc3c(N)ncnc32)cc1)N1CCc2nn(C)c(Cc3ccccc3)c2C1=O	ABL1 M351T phosphorylated	binding	competition with immobilised ligand	0.1 µM	49%
